Experimental data from ChEMBL document CHEMBL1136991, “Novel potent BRAF inhibitors: toward 1 nM compounds through optimization of the central phenyl ring” (J Med Chem, 2009).
The source made the active and inactive calls. No cut-off for these calls is given here.

Key:
[1] = Growth inhibition of human WM266.4 cells expressing BRAF V600E mutant after 5 days by SRB assay; assay type: functional; details: WM 266-4, 120 h
Procedure, shortened: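 WM266.4 human melanoma cells, which are driven by mutant BRAF, were assayed for proliferation by sulforhodamine B (SRB) staining; the value is a GI50.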

[2] = biological target: T1, Serine/threonine-protein kinase B-raf (Homo sapiens, UniProt P15056, V600E); assay: Inhibition of BRAF V600E mutant-mediated ERK phosphorylation in human WM266.4 cells; assay type: cell-based
T1 sequence (P15056 2-766 V600E limits assumed): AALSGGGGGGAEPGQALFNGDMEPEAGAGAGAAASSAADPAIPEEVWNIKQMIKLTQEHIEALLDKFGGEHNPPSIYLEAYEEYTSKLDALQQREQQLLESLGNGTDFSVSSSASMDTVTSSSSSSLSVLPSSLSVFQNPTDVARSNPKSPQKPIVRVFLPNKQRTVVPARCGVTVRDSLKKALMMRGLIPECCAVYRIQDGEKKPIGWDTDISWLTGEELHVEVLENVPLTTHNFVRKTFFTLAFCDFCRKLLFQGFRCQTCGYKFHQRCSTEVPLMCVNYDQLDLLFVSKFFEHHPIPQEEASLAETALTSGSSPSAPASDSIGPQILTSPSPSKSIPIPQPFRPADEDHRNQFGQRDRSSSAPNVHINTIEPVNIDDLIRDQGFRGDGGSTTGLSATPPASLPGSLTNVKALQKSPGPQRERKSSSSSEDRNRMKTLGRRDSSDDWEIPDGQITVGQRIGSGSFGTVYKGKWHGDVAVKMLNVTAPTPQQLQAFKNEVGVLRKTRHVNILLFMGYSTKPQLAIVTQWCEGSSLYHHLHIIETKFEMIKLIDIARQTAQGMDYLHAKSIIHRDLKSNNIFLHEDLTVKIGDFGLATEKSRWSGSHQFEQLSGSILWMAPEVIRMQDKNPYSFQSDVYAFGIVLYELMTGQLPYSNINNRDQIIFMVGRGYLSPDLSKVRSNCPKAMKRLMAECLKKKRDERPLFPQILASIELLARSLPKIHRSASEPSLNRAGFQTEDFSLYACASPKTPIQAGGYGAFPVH
Procedure, shortened: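 Cellular pathway read-out: ERK phosphorylation (pERK) was measured in WM266.4 melanoma cells and reported as an IC50.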

[3] = biological target: T1, Serine/threonine-protein kinase B-raf; assay: Inhibition of BRAF V600E mutant
Procedure, shortened: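 Purified, isolated V600E BRAF enzyme assayed in vitro; potency reported as IC50.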

WM1361 = assay: Growth inhibition of human WM1361 cells expressing NRAS mutant after 5 days by SRB assay; assay type: functional, cell-based

IC50 [2]	IC50 [3]	Structure (SMILES)	GI50 [1]	Activity (WM1361)
2170 nM	8 nM	O=C(Nc1ccc(Cl)c(C(F)(F)F)c1)Nc1ccc(Oc2ccnc3[nH]c(=O)[nH]c23)cc1F	1530 nM	
2000 nM	167 nM	Cn1c(=O)[nH]c2c(Oc3ccc(NC(=O)Nc4cc(C(F)(F)F)ccc4F)c4ccccc34)ccnc21	730 nM	
> 100000 nM	6500 nM	O=C(Nc1ccc(Cl)c(C(F)(F)F)c1)Nc1ccc(Oc2ccnc3[nH]c(=O)[nH]c23)cc1-c1ccccc1	5100 nM	
1330 nM	23 nM	O=C(Nc1ccc(Cl)c(C(F)(F)F)c1)Nc1ccc(Oc2ccnc3[nH]c(=O)[nH]c23)cc1Cl	2000 nM	
600 nM	10 nM	Cn1c(=O)[nH]c2nccc(Oc3ccc(NC(=O)Nc4cccc(C(F)(F)F)c4)c4ccccc34)c21	810 nM	
3900 nM	56 nM	Cc1c(NC(=O)Nc2ccc(Cl)c(C(F)(F)F)c2)ccc(Oc2ccnc3[nH]c(=O)[nH]c23)c1C	2000 nM	
59000 nM	23 nM	Cc1cc(NC(=O)Nc2ccc(Cl)c(C(F)(F)F)c2)ccc1Oc1ccnc2[nH]c(=O)[nH]c12	1790 nM	
21000 nM	10 nM	Cn1c(=O)[nH]c2nccc(Oc3ccc(NC(=O)Nc4ccc(Cl)c(C(F)(F)F)c4)c(F)c3)c21	100000 nM	
346 nM	14 nM	O=C(Nc1cc(C(F)(F)F)ccc1N1CCOCC1)Nc1ccc(Oc2ccnc3[nH]c(=O)[nH]c23)c2ccccc12	291 nM	
214 nM	37 nM	O=C(Nc1cccc(F)c1)Nc1ccc(Oc2ccnc3[nH]c(=O)[nH]c23)c2ccccc12	290 nM	
> 100000 nM	106 nM	COc1cc(Oc2ccnc3[nH]c(=O)[nH]c23)ccc1NC(=O)Nc1ccc(Cl)c(C(F)(F)F)c1		
46000 nM	430 nM	Cn1c(=O)[nH]c2c(Oc3ccc(NC(=O)Nc4cccc(C(C)(C)C)c4)c4ccccc34)ccnc21	> 100000 nM	
5500 nM	25 nM	COc1cc(NC(=O)Nc2ccc(Cl)c(C(F)(F)F)c2)ccc1Oc1ccnc2[nH]c(=O)[nH]c12	6200 nM	
1460 nM	24 nM	Cn1c(=O)[nH]c2nccc(Oc3ccc(NC(=O)Nc4cccc(SC(F)(F)F)c4)c4ccccc34)c21	1200 nM	
3140 nM	156 nM	Cn1c(=O)[nH]c2c(Oc3ccc(NC(=O)Nc4ccc(Cl)c(C(F)(F)F)c4)c4ccccc34)ccnc21	2300 nM	
4150 nM	7 nM	O=C(Nc1cccc(SC(F)(F)F)c1)Nc1ccc(Oc2ccnc3[nH]c(=O)[nH]c23)cc1F	1190 nM	
1060 nM	37 nM	Cn1c(=O)[nH]c2nccc(Oc3ccc(NC(=O)Nc4cccc(C(C)(C)C)c4)c4ccccc34)c21	1130 nM	
2390 nM		O=C(Nc1ccc(Oc2ccnc3[nH]c(=O)[nH]c23)cc1)Nc1ccc(Cl)c(C(F)(F)F)c1	4200 nM	
3060 nM	12 nM	CSc1cc(Oc2ccnc3[nH]c(=O)[nH]c23)ccc1NC(=O)Nc1cc(C(F)(F)F)ccc1F	2600 nM	

IC50 [2]	IC50 [3]	Structure (SMILES)	GI50 [1]	Activity (WM1361)
> 100000 nM	220 nM	O=C(Nc1ccc(F)c(F)c1)Nc1ccc(Oc2ccnc3[nH]c(=O)[nH]c23)c2ccccc12	5500 nM	
610 nM	1 nM	CSc1cc(Oc2ccnc3[nH]c(=O)[nH]c23)ccc1NC(=O)Nc1ccc(Cl)c(C(F)(F)F)c1	470 nM	
> 100000 nM	> 10000 nM	O=C(Cc1cccc(C(F)(F)F)c1)Nc1ccc(Oc2ccnc3[nH]c(=O)[nH]c23)c2ccccc12		
4720 nM	37 nM	Cc1cc(Oc2ccnc3[nH]c(=O)[nH]c23)ccc1NC(=O)Nc1ccc(Cl)c(C(F)(F)F)c1	5900 nM	
559 nM	30 nM	O=C(Nc1ccc(Cl)c(C(F)(F)F)c1)Nc1ccc(Oc2ccnc3[nH]c(=O)[nH]c23)c2ccccc12	470 nM	
18400 nM	4600 nM	Cn1c(=O)[nH]c2nccc(Oc3ccc(NC(=O)c4cccc(SC(F)(F)F)c4)c4ccccc34)c21	7600 nM	
3450 nM	12 nM	O=C(Nc1cccc(C(F)(F)F)c1)Nc1ccc(Oc2ccnc3[nH]c(=O)[nH]c23)cc1F	1610 nM	
11000 nM	90 nM	CS(=O)(=O)c1cc(Oc2ccnc3[nH]c(=O)[nH]c23)ccc1NC(=O)Nc1ccc(Cl)c(C(F)(F)F)c1	11900 nM	
770 nM	23 nM	Cn1c(=O)[nH]c2nccc(Oc3ccc(NC(=O)Nc4ccc(Cl)c(C(F)(F)F)c4)c4ccccc34)c21	1040 nM	
810 nM	17 nM	Cn1c(=O)[nH]c2nccc(Oc3ccc(NC(=O)Nc4cc(C(F)(F)F)ccc4F)c4ccccc34)c21	490 nM	
		CNC(=O)c1cc(Oc2ccc(NC(=O)Nc3ccc(Cl)c(C(F)(F)F)c3)cc2)ccn1		inactive
34000 nM	47 nM	O=C(Nc1ccc(Oc2ccnc3[nH]c(=O)[nH]c23)c(F)c1)Nc1ccc(Cl)c(C(F)(F)F)c1		
> 100000 nM	> 10000 nM	O=C(Cc1cccc(OC(F)(F)F)c1)Nc1ccc(Oc2ccnc3[nH]c(=O)[nH]c23)c2ccccc12	3100 nM	
3580 nM	22 nM	O=C(Nc1ccc(Cl)c(C(F)(F)F)c1)Nc1ccc(Oc2ccnc3[nH]c(=O)[nH]c23)cc1C(F)(F)F	930 nM	
29400 nM	16 nM	COc1cc(NC(=O)Nc2cccc(C(F)(F)F)c2)ccc1Oc1ccnc2[nH]c(=O)[nH]c12	> 100000 nM	
1290 nM	7 nM	O=C(Nc1ccc(Oc2ccnc3[nH]c(=O)[nH]c23)cc1F)Nc1cc(C(F)(F)F)ccc1F	1150 nM	
20700 nM	10000 nM	CN(C)c1cc(Oc2ccnc3[nH]c(=O)[nH]c23)ccc1NC(=O)Nc1ccc(Cl)c(C(F)(F)F)c1	5340 nM	
31000 nM	5200 nM	Cn1c(=O)[nH]c2nccc(Oc3ccc(NC(=O)c4cccc(OC(F)(F)F)c4)c4ccccc34)c21	12000 nM	
1910 nM	6 nM	O=C(Nc1cccc(C(F)(F)F)c1)Nc1ccc(Oc2ccnc3[nH]c(=O)[nH]c23)c2ccccc12	320 nM	
